The source made the active and inactive calls. The rule behind the calls is not given here. Peptide text beside a SMILES is read from it. * marks the point of attachment. Cbz = O=C(OCc1ccccc1)*

The test system of series [1] is Hepa-1c1c7. The experiment in a line: Increase of Nrf2 protein level in mouse Hepa-1c1c7 cells at 10 uM for 6 hrs Western blotting relative to control.
Series [2] is described as follows: Cytotoxicity against mouse Hepa-1c1c7 cells assessed as cell survival at 25 uM after 48 hrs by MTT assay. The format is cell-based. Conditions: read-out: Activity. In a few lines:
(§1)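 MTT (0.5 mg/ml) added for 3 h at 37 °C, formazan dissolved in DMSO and read at 590 nm. Survival (%) = (A treated − A blank)/(A untreated − A blank) × 100.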

Series [3] in a line: Cytotoxicity against mouse Hepa-1c1c7 cells assessed as cell survival at 5 uM after 48 hrs by MTT assay. The class given is cell-based. Conditions: read-out: Activity. In a few lines: as §1
For series [4], the target named is T1, CYP1A1 (Mus musculus, UniProt P30561).
T1 sequence (P30561 whole entry): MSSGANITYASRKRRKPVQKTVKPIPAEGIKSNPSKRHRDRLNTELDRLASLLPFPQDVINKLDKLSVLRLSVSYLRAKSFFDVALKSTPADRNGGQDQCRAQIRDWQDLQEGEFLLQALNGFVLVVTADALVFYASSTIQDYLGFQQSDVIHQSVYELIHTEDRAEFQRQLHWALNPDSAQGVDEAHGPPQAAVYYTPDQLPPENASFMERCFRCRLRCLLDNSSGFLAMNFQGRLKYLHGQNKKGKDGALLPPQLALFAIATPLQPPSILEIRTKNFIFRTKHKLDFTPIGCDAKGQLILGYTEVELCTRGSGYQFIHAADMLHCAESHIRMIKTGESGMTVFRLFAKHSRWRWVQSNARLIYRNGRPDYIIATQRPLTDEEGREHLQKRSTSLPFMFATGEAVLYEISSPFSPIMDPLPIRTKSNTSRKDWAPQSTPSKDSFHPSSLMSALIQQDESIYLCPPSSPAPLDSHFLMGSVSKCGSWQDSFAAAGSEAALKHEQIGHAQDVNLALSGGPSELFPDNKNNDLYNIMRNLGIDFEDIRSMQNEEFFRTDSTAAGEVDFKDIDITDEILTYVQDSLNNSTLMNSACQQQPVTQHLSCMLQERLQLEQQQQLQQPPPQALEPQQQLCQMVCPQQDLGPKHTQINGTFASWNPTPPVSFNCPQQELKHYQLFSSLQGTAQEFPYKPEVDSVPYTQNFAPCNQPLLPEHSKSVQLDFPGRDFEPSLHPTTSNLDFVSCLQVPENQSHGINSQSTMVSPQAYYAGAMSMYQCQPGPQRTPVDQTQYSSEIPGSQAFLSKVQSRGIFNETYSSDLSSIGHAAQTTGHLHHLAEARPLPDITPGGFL
The experiment in a line: Induction of Ah receptor in mouse Hepa-1c1c7 cells assessed as induction of CYP1A1 activity at 5 uM after 48 hrs by EROD assay relative to control. The class given is cell-based. As to conditions: probe ethoxyresorufin (EROD), read-out: FC. An outline of the steps:
(§2)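 Hepa1c1c7 cells at 10⁴/well grown 24 h, then given compound at one fixed concentration for 48 h. After a PBS wash, cells incubated 40 min at 37 °C with 5 µM 7-ethoxyresorufin plus 2 mM salicylamide. Resorufin fluorescence read at ex 530/em 590 nm. Fold induction = (F cells+compound − F blank)/(F control − F blank); mean ± SD, n = 3.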

In series [5] the test system is Hepa-1c1c7. The experiment in a line: Induction of human NQO1 gene expression in mouse Hepa-1c1c7 cells co-transfected with pGL3-ARE at 10 to 25 uM after 24 hrs by luciferase reporter gene assay. The format is functional, cell-based. In a few lines:
(§3)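 Hepa1c1c7 cells at about 50% confluency co-transfected with pGL3-ARE firefly luciferase (human NQO1 ARE) and pRL-CMV Renilla as transfection control. After 24 h, cells exposed to compound (10 or 25 µM). Dual luciferase read-out expressed as fold over control; mean ± SD of 3 independent transfections, t-test.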
A general note: In a reporter assay the amount or activity of a reporter protein is the signal.

For series [6], the system named is Hepa-1c1c7. The experiment in a line: Induction of TrxR activity in mouse Hepa-1c1c7 cells at 10 uM after 24 hrs. The class given is cell-based. An outline of the steps: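 Hepa1c1c7 cells treated with compound at 10 µM for 24 h. Digitonin/EDTA lysate (25 µg) incubated 20 min at 37 °C with 85 mM HEPES pH 7.6, 0.3 mM insulin, 660 µM NADPH, 2.5 mM EDTA and 5 µM human thioredoxin. Reaction quenched with DTNB in guanidine; A412 read, minus no-thioredoxin background. Fold versus control, mean ± SEM, n = 3.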

The nature of series [7]: Induction of NQO1 activity in mouse Hepa-1c1c7 cells at 5 uM after 48 hrs relative to control.
A short description of series [8]: Induction of NQO1 activity in mouse Hepa-1c1c7 cells at 25 uM after 48 hrs relative to control.
Series [9] has as its target NAD(P)H dehydrogenase [quinone] 1 (Homo sapiens) (UniProt P15559). The experiment in a line: Induction of […] NQO1 activity in mutant mouse BPrc1 cells assessed as concentration require for 2 fold induction after 48 hrs. The class given is cell-based. In a few lines: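 Mutant Hepa1c1c7 line (Bp^rc1, defective Ah-receptor pathway) seeded at 10⁴ cells/well for 24 h, then exposed to compound for 48 h; final DMSO ≤0.5%. Cells lysed with 0.8% digitonin/2 mM EDTA. NQO1 read by menadione-driven MTT reduction (NADP, glucose-6-phosphate regenerating system, FAD, pH 7.4), stopped after 5 min with dicoumarol, A590. Activity taken relative to blank and control wells; CD = concentration doubling basal activity; mean ± SD of 3 determinations.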

For series [10], the target named is T1, CYP1A1. The experiment in a line: Induction of Ah receptor in mouse Hepa-1c1c7 cells assessed as induction of CYP1A1 activity at 10 uM after 48 hrs by EROD assay relative to control. The format is cell-based. As to conditions: probe ethoxyresorufin (EROD), read-out: FC. An outline of the steps:
as §2

The subject of series [11] is Hepa-1c1c7. The experiment in a line: Increase of Nrf2 protein level in mouse Hepa-1c1c7 cells at 10 uM for 6 hrs Western blotting relative to control. The class given is functional, cell-based. An outline of the steps:
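Hepa1c1c7 cells exposed to compound at 10 µM for 6 h, with MG132 (25 µM) as reference. Lysates made in digitonin/EDTA with protease inhibitors; 50 µg protein run on 15% SDS-PAGE, blotted to nitrocellulose and probed for Nrf2 with β-actin loading control. Bands quantified by densitometry against untreated control, 3 experiments, independent t-test.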
A general note: In western blotting, separated proteins are transferred to a membrane and probed.

A short description of series [12]: Transcriptional activation of Nrf2/ARE signaling pathway in mouse Hepa-1c1c7 cells assessed as increase in cellular GSH level at 10 uM after 24 hrs by Ellman's method. The format is functional, cell-based. In a few lines: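 Hepa1c1c7 cells at 10⁶/plate grown 24 h, then given compound at 10 µM final for 24 h. Pellets extracted with 3% sulfosalicylic acid. Total GSH measured by DTNB recycling (0.6 mM DTNB, 0.2 mM NADPH, GSH reductase) as ΔA412 over 5 min against a GSH standard curve. Values normalized to Bradford protein from a parallel plate; mean ± SEM, n = 3.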
(In general: DTNB colorimetry detects thiols as they appear.)

Series [13] in a line: Upregulation of TrxR protein expression in mouse Hepa-1c1c7 cells at 10 uM after 24 hrs by Western blotting relative to control. The format is functional, cell-based. In a few lines:
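Hepa1c1c7 cells exposed to compound at 10 µM for 24 h. Digitonin/EDTA lysates (50 µg protein) separated on 15% SDS-PAGE, blotted to nitrocellulose and probed with anti-TrxR antibody. Band intensity compared with untreated control; representative of 3 experiments.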

Series [14] concerns the target T1, CYP1A1. The experiment in a line: (§4) Induction of Ah receptor in mouse Hepa-1c1c7 cells assessed as induction of CYP1A1 activity at 1 uM after 48 hrs by EROD assay relative to control. The class given is cell-based. Conditions: Hepa-1c1c7 cells, probe ethoxyresorufin (EROD), read-out: FC. An outline of the steps: as §2
Series [15] in a line: Induction of NQO1 activity in mouse Hepa-1c1c7 cells at 1 uM after 48 hrs relative to control.
For series [16], the target named is T2, Aryl hydrocarbon receptor (Mus musculus, UniProt P30561).
T2 sequence (P30561 whole entry): T1 sequence (P30561 whole entry)
The series is described as §4. The format is cell-based. As to conditions: hepa-1c1c7, 48 h, 1 µM. An outline of the steps: as §2

The test system of series [17] is Hepa-1c1c7. The experiment in a line: Induction of human NQO1 gene expression in mouse Hepa-1c1c7 cells co-transfected with pGL3-ARE at 25 uM after 24 hrs by luciferase reporter gene assay. The format is functional, cell-based. An outline of the steps: as §3

Chain of NAD(P)H dehydrogenase [quinone] 1 (Homo sapiens) (P15559 whole entry): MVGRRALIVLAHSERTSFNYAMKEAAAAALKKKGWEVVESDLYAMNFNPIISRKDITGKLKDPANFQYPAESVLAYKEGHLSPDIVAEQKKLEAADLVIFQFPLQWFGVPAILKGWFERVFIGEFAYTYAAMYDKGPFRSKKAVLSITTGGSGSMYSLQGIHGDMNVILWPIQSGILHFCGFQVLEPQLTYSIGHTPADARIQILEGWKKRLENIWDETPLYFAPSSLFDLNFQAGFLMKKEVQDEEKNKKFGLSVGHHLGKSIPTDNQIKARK

Turning to `CC(C)C[C@@H](C=O)NC(=O)[C@H](CC(C)C)NC(=O)[C@H](CC(C)C)NC(=O)OCc1ccccc1` (Cbz-Leu-Leu-Leu-aldehyde), the result in series [1] was Active.
`O=C1/C(=C/c2ccccc2O)Oc2ccccc21`: the viability at 48 h, 25 µM in series [2] was 102%. For the same molecule, the viability at 48 h, 5 µM in series [3] is 110%. For the same molecule, the fold induction at 48 h, 5 µM in series [4] is 1.4. Further, the outcome in series [5] and in series [6] was inactive. In addition, the fold change (FC) in [7] was 1.41; in series [8], 1.61.
Take `COc1cc(OC)c2c(c1)OC(Cc1ccccc1O)C2=O` (stereo unspecified): the viability at 48 h, 5 µM in series [3] is 102%. Further, the outcome in series [5] and in series [6] was inactive. The fold change (FC) in series [7] stood at 1.55.
On to `O=c1cc(-c2ccccc2)oc2ccc3ccccc3c12`, for which the result in [9] was inactive.
`COc1cc(OC)c2c(c1)O/C(=C\c1ccccc1O)C2=O`: in series [3], the viability at 48 h, 5 µM came to 102%. In addition, in series [10], the fold induction at 48 h, 10 µM amounted to 1.87. Further, the result in series [5], in series [11], in series [12] and in [13] was Active. This molecule also displayed a fold change (FC) in series [7] of 5.28.
As to `COc1cc(OC)c2c(c1)O/C(=C\c1ccccc1OC)C2=O`, the viability at 48 h, 5 µM in [3] was 82%. Besides, the fold induction at 48 h, 1 µM in series [14] came out at 1.56. Further, in series [15], the fold change (FC) worked out at 2.21.
For the molecule `C[S+]([O-])CCCCN=C=S` (stereo unspecified) [SULFORAPHANE], the result in series [9] and in [5] was inactive. Also, the Activity in series [16] is 0.92. In [11], the result was Active.
Take `O=C1/C(=C/c2ccccc2O)Oc2cc(O)cc(O)c21`: the result in series [17], in series [5], in [11] and in series [12] was Active. Besides, in [3], the viability at 48 h, 5 µM worked out at 102%. Besides, in series [10], the fold induction at 48 h, 10 µM is 1.1. Besides, the fold change (FC) in series [7] came out at 2.92.
As to `COc1cc(OC)c2c(c1)O/C(=C\c1ccccc1)C2=O`, the viability at 48 h, 5 µM in [3] amounted to 93%. Further, in series [10], the fold induction at 48 h, 10 µM amounted to 2.04. In addition, the result in series [5], in [11], in series [12] and in [13] was Active. For the same molecule, in [7], the fold change (FC) came out at 7.7.

These data come from ChEMBL document CHEMBL1177857, “Functionalized aurones as inducers of NAD(P)H:quinone oxidoreductase 1 that activate AhR/XRE and Nrf2/ARE signaling pathways: synthesis, evaluation and SAR” (Eur J Med Chem, 2010).
